The record followed here is ChEMBL document CHEMBL1177744, “An efficient and economical MTT assay for determining the antioxidant activity of plant natural product extracts and pure compounds” (J Nat Prod, 2010).

The nature of this assay: Antioxidant activity assessed as formazan formation induced absorbance changes at 25 ppm at 570 nm at 37 degC for 6 hrs by MTT assay. In kind it is functional. The method, boiled down: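 Cell-free redox assay: MTT in water (190 µL) vortexed 1 min with sample (10 µL) in DMSO in a capped 2 mL glass vial. DMSO (200 µL) then added to give 50:50 water-DMSO, and the mixture vortexed again. Incubated 6 h at 37 °C, then 200 µL read at 570 nm for formazan. Triplicates, experiment repeated 10 times, mean absorbance reported.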
A general note: Tetrazolium dyes change colour on reduction, which living cells bring about.

Several values for one entry are separate records, joined by “and”; a condition that tells them apart may be missing. Identical values can stand only once.

For `CCCC/C=C\CCCCCCCCC(=O)O`, the deltaA was 0.19.
To `CC/C=C\C/C=C\C/C=C\CCCCCCCC(=O)OC` belongs 0.25; to `O=C(/C=C/c1ccc(O)cc1)CC(=O)/C=C/c1ccc(O)cc1`, 0.37.
In the case of `CCCCCCCCCC(=O)O` it was 0.51; in that of `CCCCCCCCC(=O)O`, 0.16.
In the case of `CCCCCCCCCCCCCCCCCCCCC(=O)O` it was 0.22.
On to `Cc1cc(C(C)(C)C)c(O)c(C(C)(C)C)c1`, for which the deltaA stood at 0.51.
In the case of `C[C@H]1O[C@@H](Oc2cc3c(O)cc(O)cc3[o+]c2-c2ccc(O)c(O)c2)[C@@H](O[C@@H]2O[C@H](CO)[C@@H](O)[C@H](O)[C@H]2O)[C@@H](O)[C@@H]1O` it was 0.17.
In the case of `O=c1c(O)c(-c2ccc(O)c(O)c2)oc2cc(O)cc(O)c12` it was 0.75 and 0.3; in that of `C[C@H]1[C@H](C)CC[C@]2(C(=O)O)CC[C@]3(C)C(=CC[C@@H]4[C@@]5(C)CC[C@H](O)C(C)(C)[C@@H]5CC[C@]43C)[C@H]12`, 0.43; in that of `O=C(O[C@@H]1Cc2c(O)cc(O)cc2O[C@H]1c1cc(O)c(O)c(O)c1)c1cc(O)c(O)c(O)c1`, 0.92.
To `Oc1cc(O)c2c(c1)O[C@@H](c1ccc(O)c(O)c1)[C@H](O)C2` belongs 0.53; to `CC(C)(C)c1cc(O)ccc1O`, 0.51; to `CCCCCC/C=C\CCCC(=O)O`, 0.17.
Take `O=C(O[C@@H]1Cc2c(O)cc(O)cc2O[C@@H]1c1ccc(O)c(O)c1)c1cc(O)c(O)c(O)c1`: the deltaA amounted to 1.18.
For the compound `CC1=C(/C=C/C(C)=C/C=C/C(C)=C/C=C/C=C(C)/C=C/C=C(C)/C=C/C2=C(C)CCCC2(C)C)C(C)(C)CCC1`, the deltaA turned out to be 0.32.
In the case of `O=C(/C=C/c1ccc(O)c(O)c1)O[C@@H]1C[C@](O)(C(=O)O)C[C@@H](O)[C@H]1O` it was 0.72; in that of `C[C@@H]1O[C@@H](Oc2c(-c3ccc(O)c(O)c3)oc3cc(O)cc(O)c3c2=O)[C@H](O)[C@H](O)[C@H]1O`, 0.3; in that of `Oc1cc(O)c2c(c1)O[C@H](c1ccc(O)c(O)c1)[C@H](O)C2`, 0.17.
In the case of `CC(C)CCC[C@@H](C)[C@H]1CC[C@H]2[C@@H]3CC=C4C[C@@H](O[C@@H]5O[C@H](CO)[C@@H](O)[C@H](O)[C@H]5O)CC[C@]4(C)[C@H]3CC[C@]12C` it was 0.3.
Regarding `COC(=O)/C=C/C(C)=C\C=C\C(C)=C\C=C\C=C(C)\C=C\C=C(C)\C=C\C(=O)O`, the deltaA is 0.61.
To `O=C(O)CC(=O)OC[C@@H]1O[C@H](Oc2cc3c(O)cc(O)cc3[o+]c2-c2ccc(O)c(O)c2)[C@@H](O)[C@H](O)[C@H]1O` belongs 0.2.
Turning to `COc1ccc(-c2cc(=O)c3ccc(O)cc3o2)cc1`, the deltaA worked out at 0.23.
In the case of `Oc1cc(O)c2c(c1)OC(c1ccc(O)c(O)c1)C(O)C2` (racemic) it was 1.18.
In the case of `COc1ccc(-c2coc3cc(O)ccc3c2=O)cc1` it was 0.2; in that of `O=c1cc(-c2ccc(O)c(O)c2)oc2cc(O)cc(O)c12`, 0.66.
In the case of `CCCCCCCCCCC(=O)O` it was 0.19; in that of `O=c1cc(-c2ccc(O)cc2)oc2cc(O)cc(O)c12`, 0.14.
`O=C(O)C1=C/C(=C\C=[N+]2/c3cc(O)c(O[C@@H]4O[C@H](CO)[C@@H](O)[C@H](O)[C@H]4O)cc3C[C@H]2C(=O)[O-])C[C@@H](C(=O)O)N1`: the deltaA was 0.6.
In the case of `COc1cc(O)c2c(=O)c(OC)c(-c3ccc(OC)c(OC)c3)oc2c1`, the deltaA was 0.23.
To `O=c1c(-c2ccc(O)cc2)coc2cc(O)ccc12` belongs 0.48; to `O=c1cc(-c2ccccc2)oc2cc(O)cc(O)c12`, 0.3.
In the case of `CCCCCCCCCCCCCCCCCCC(=O)O` it was 0.53; in that of `CCCCCCCC/C=C\CCCCCCCCCCCCCC(=O)O`, 0.89; in that of `CCCCCCCCCCCCCCCCCCCCCC(=O)O`, 0.25.
To `CCCCCCCCCCCCCC(=O)O` belongs 0.58; to `COc1ccc(-c2cc(=O)c3ccccc3o2)cc1`, 0.24; to `CCCCCCCCCCCC(=O)O`, 0.19.
With `O=C(O)/C=C/c1ccc(O)c(O)c1`, the deltaA came to 0.69.
As to `CC12CCC(CC1=O)C2(C)C` (centres undefined), the deltaA was found to be 0.24.
For the compound `CC(C)CCC[C@@H](C)[C@H]1CC[C@H]2[C@@H]3CC=C4C[C@@H](O)CC[C@]4(C)[C@H]3CC[C@]12C`, the deltaA was 0.22.
In the case of `Oc1cc(O)c2c(c1)O[C@@H](c1cc(O)c(O)c(O)c1)[C@H](O)C2` it was 0.99; in that of `CC(C)=CCC/C(C)=C/C=C/C(C)=C/C=C/C(C)=C/C=C/C=C(C)/C=C/C=C(C)/C=C/C=C(\C)CCC=C(C)C`, 0.59.
In the case of `COc1cc(C(=O)O)ccc1O` it was 0.19; in that of `CCCCC/C=C\C/C=C\CCCCCCCC(=O)O`, 0.68.
Take `CCCCCCCC/C=C\CCCCCCCCCCCC(=O)O`: the deltaA was found to be 0.68.
To `CCCCCCCCCCCCCCCCCC(=O)O` belongs 0.47; to `O=C(O)c1ccc(O)cc1`, 0.13; to `O=c1c(-c2ccc(O)cc2)coc2cc(O[C@@H]3O[C@H](CO)[C@@H](O)[C@H](O)[C@H]3O)cc(O)c12`, 0.33.
To `COc1ccc(-c2coc3cc(O)cc(O)c3c2=O)cc1` belongs 0.37; to `O=c1c(-c2ccc(O)cc2)coc2cc(O)cc(O)c12`, 0.29.
In the case of `CCCCCCCCCCCCCCCCCCCCCCCC(=O)O` it was 0.16.
For `Oc1cccc(O)c1O`, the deltaA is 0.86.
To `CCCCCCCCCCCCCCCCCCCCCCC(=O)O` belongs 0.27; to `Cc1c(C)c2c(c(C)c1O)CC[C@@](C)(CCC[C@H](C)CCC[C@H](C)CCCC(C)C)O2`, 0.56; to `COc1cc(/C=C/C(O)=C/C(=O)/C=C/c2ccc(O)cc2)ccc1O`, 0.61.
To `CCCCCCCCCCCCC(=O)O` belongs 0.47.
Consider `O=C(O)/C=C/c1ccc(O)cc1`, for which the deltaA was 0.15.
In the case of `COc1ccc(-c2cc(=O)c3ccc(OC)cc3o2)cc1` it was 0.17; in that of `COc1ccccc1-c1cc(=O)c2c(OC)cccc2o1`, 0.27.
To `COc1ccc2ccc(=O)oc2c1` belongs 0.18; to `CCCCCCCC(=O)O`, 0.17.
In the case of `CCCCCCCCCCCCCCCCCCCC(=O)O` it was 0.25.
With `O=c1cc(-c2ccccc2)oc2c(O)c(O)ccc12`, the deltaA was determined as 0.49.
To `COc1cc(/C=C/C(=O)O)ccc1O` belongs 0.29.
To `C[C@H]1O[C@@H](OC[C@@H]2O[C@H](Oc3cc4c(O)cc(O)cc4[o+]c3-c3ccc(O)c(O)c3)[C@@H](O[C@@H]3O[C@H](CO)[C@@H](O)[C@H](O)[C@H]3O)[C@H](O)[C@H]2O)[C@@H](O)[C@@H](O)[C@@H]1O` belongs 0.28; to `CCCCCCCCCCCCCCCCC(=O)O`, 0.91; to `O=C(O)/C=C/c1ccc2c(c1)OCO2`, 0.19.
In the case of `O=C1O[C@H]([C@@H](O)CO)C(O)=C1O` it was 0.5.
With `Oc1cc(O)c2c(c1)O[C@H](c1ccc(O)c(O)c1)[C@@H](O)C2`, the deltaA was 0.88.
As for `COc1ccc(-c2cc(=O)c3c(O)cc(O)cc3o2)cc1`, the deltaA came out at 0.26.
In the case of `COc1cc(/C=C/C(=O)CC(=O)/C=C/c2ccc(O)c(OC)c2)ccc1O` it was 0.85; in that of `Cc1cccc(O)c1O`, 0.86; in that of `O=C(O)CCc1ccc(O)cc1`, 0.17.
